Reference: ChEMBL document CHEMBL1130431, “Synthesis and biochemical evaluation of N-(4-phenylthiazol-2-yl)benzenesulfonamides as high-affinity inhibitors of kynurenine 3-hydroxylase” (J Med Chem, 1997)

Assays:
[1] = molecular target: T1, Kynurenine 3-monooxygenase (Rattus norvegicus, UniProt O88867); assay: Inhibition of rat kidney Kynurenine 3-hydroxylase.
In short: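 The enzyme source was a crude mitochondrial fraction from rat kidney. The assay used 0.1 M K-phosphate pH 7.4 with 100 µM L-kynurenine plus 0.1 µCi L-[3-3H]kynurenine, 200 µM NADPH, and an NADPH-regenerating system, with 30 µg protein. Inhibitor was preincubated 15 min at 37 °C, then the reaction ran 10 min at 37 °C. Charcoal removed substrate and 3H2O was counted.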

[2] = molecular target: Kynurenine 3-monooxygenase (Rattus norvegicus) (UniProt O88867); assay: Compound was evaluated for ex vivo inhibition of Kynurenine 3-hydroxylase activity in liver of rat after injecting perorally; assay type: tissue-based
In short: (§1)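 Rats got oral doses in 0.1% Tween-80 suspension (0.5 mL/100 g), five or six doses with four or five animals per dose, and were decapitated 2 h later. Kidney or liver was homogenized in 9 volumes of 0.32 M sucrose/5 mM Tris-HCl pH 7.4 with 0.5 mM PMSF. 25 µL homogenate was assayed by [3H]water release with 2 min incubation.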

[3] = molecular target: Kynurenine 3-monooxygenase (Rattus norvegicus) (UniProt O88867); assay: Compound was evaluated for ex vivo inhibition of Kynurenine 3-hydroxylase activity in kidney of rat after injecting perorally; assay type: tissue-based; in short: as §1
[4] = molecular target: T1, Kynurenine 3-monooxygenase; assay: Inhibitory constant against Kynurenine 3-hydroxylase
In short: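 Competitive-inhibition kinetics on rat kidney crude mitochondrial kynurenine 3-hydroxylase. L-[3-3H]kynurenine saturation experiments with NADPH 200 μM plus a glucose 6-phosphate regenerating system, in 0.1 M potassium phosphate pH 7.4 at 37 °C. No preincubation; the enzyme was added to start the reaction. Read-out was tritiated water counted after charcoal removal of substrate. Ki was taken from replots of apparent Km versus inhibitor concentration; three experiments.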

[5] = test system: Kynurenine 3-monooxygenase (Meriones unguiculatus); assay: Compound was evaluated for ex vivo inhibition of Kynurenine 3-hydroxylase activity in Kidney from Gerbils after injecting perorally; conditions: Gerbillinae
[6] = test system: Kynurenine 3-monooxygenase (Meriones unguiculatus); assay: Compound was evaluated for ex vivo inhibition of Kynurenine 3-hydroxylase activity in brain from Gerbils after injecting perorally; conditions: Gerbillinae
[7] = test system: Kynurenine 3-monooxygenase (Meriones unguiculatus); assay: Compound was evaluated for ex vivo inhibition of Kynurenine 3-hydroxylase activity in Liver from Gerbils after injecting perorally; conditions: Gerbillinae

Sequence of Kynurenine 3-monooxygenase (Rattus norvegicus) (O88867 whole entry, looked up): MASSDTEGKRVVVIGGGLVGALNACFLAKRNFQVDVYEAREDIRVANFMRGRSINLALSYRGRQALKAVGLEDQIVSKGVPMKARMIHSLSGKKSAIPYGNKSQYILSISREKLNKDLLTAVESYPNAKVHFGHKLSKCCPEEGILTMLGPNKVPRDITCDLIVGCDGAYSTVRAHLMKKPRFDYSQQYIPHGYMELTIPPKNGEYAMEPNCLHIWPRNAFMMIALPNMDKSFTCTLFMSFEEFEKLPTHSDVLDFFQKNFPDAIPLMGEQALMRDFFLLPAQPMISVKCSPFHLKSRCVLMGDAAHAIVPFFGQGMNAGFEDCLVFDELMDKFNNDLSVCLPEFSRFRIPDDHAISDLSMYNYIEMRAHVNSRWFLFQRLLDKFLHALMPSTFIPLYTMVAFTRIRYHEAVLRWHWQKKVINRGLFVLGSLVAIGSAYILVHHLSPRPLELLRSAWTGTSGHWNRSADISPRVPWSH
T1 sequence (O88867 whole entry): as the sequence (O88867 whole entry, looked up) above

Compound	IC50 [1] [nM]	also measured
O=C(O)CCC(=O)c1cccc([N+](=O)[O-])c1	5770	
O=[N+]([O-])c1cccc(-c2csc(NS(=O)(=O)c3ccccc3)n2)c1	200	
O=C(O)c1[cH-]c(-c2cccc([N+](=O)[O-])c2)[o+]n1	2680	
NC(CC(=O)c1cccc([N+](=O)[O-])c1)C(=O)O (stereo unspecified)	774	
COc1ccc(S(=O)(=O)Nc2nc(-c3cccc([N+](=O)[O-])c3)cs2)cc1OC	37	Ki [4]: 4.8 nM
O=[N+]([O-])c1cccc(-c2cc(-c3nn[nH]n3)no2)c1	1160	
NC(CC(=O)c1ccc(Cl)c(Cl)c1)C(=O)O (stereo unspecified)	237	Ki [4]: 95 nM; ED50 [2]: 222 µmol/kg; ED50 [3]: 25.1 µmol/kg
COc1ccc(S(=O)(=O)Nc2nc(-c3cc(C(F)(F)F)ccc3F)cs2)cc1OC	39	ED50 [5]: 1.8 µmol/kg; ED50 [2]: 5.3 µmol/kg; ED50 [6]: 5.2 µmol/kg; ED50 [3]: 6.6 µmol/kg; ED50 [7]: 0.9 µmol/kg
O=[N+]([O-])c1cccc(-c2csc(NS(=O)(=O)c3ccc(Cl)c(Cl)c3)n2)c1	120	

Now from value to compound, other results behind:

IC50 [1] [nM]	Compound	also measured
56	Cc1ccc(S(=O)(=O)Nc2nc(-c3ccc(Cl)c(Cl)c3)cs2)cc1	
990	CC(C)c1ccc(S(=O)(=O)Nc2nc(-c3cccc([N+](=O)[O-])c3)cs2)cc1	
51	COc1ccc(S(=O)(=O)Nc2nc(-c3cccc([N+](=O)[O-])c3)cs2)cc1	ED50 [2]: 9 µmol/kg; ED50 [3]: 3 µmol/kg
40	Nc1ccc(S(=O)(=O)Nc2nc(-c3cccc([N+](=O)[O-])c3)cs2)cc1	
76	Cc1ccc(-c2csc(NS(=O)(=O)c3ccc(C)cc3)n2)cc1	
56	Cc1ccc(S(=O)(=O)Nc2nc(-c3ccc(Cl)cc3)cs2)cc1	
48	Cc1ccc(S(=O)(=O)Nc2nc(-c3cccc([N+](=O)[O-])c3)cs2)cc1	ED50 [2]: 33.4 µmol/kg; ED50 [3]: 13.3 µmol/kg
240	COc1ccc(-c2csc(NS(=O)(=O)c3ccc(C)cc3)n2)cc1	
19	Nc1ccc(S(=O)(=O)Nc2nc(-c3cc(C(F)(F)F)ccc3F)cs2)cc1	ED50 [2]: 4.6 µmol/kg; ED50 [3]: 1.1 µmol/kg
114	Cc1ccc(S(=O)(=O)Nc2nc(-c3ccc(O)c(C)c3)cs2)cc1	
470	Cc1ccc(S(=O)(=O)Nc2nc(-c3ccccc3)cs2)cc1	
84	O=[N+]([O-])c1cccc(-c2csc(NS(=O)(=O)c3ccc(Cl)cc3)n2)c1	
